From ChEMBL document CHEMBL1156693, “Novel N-(phosphonomethyl) glycine derivatives: Design, characterization and biological activity” (Eur J Med Chem, 2008)
Active and inactive are the calls of the source. No cut-off for these calls is given here.

Legend:
Mus musculus [1] = test: Clastogenic effect on C57BL mouse assessed as number of metaphase chromosomal breaks in bone marrow cells at 100 mg/kg, ip after 48 hrs; assay type: functional; conditions: route intraperitoneal
Procedure, shortened: (§1)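 Inbred male and female C57Bl mice, groups of 3 males + 3 females, dosed i.p. (0.9% NaCl vehicle/negative control); mitomycin C 3.5 mg/kg positive control. Colchicine 40 mg/kg i.p. 1 h before femoral bone marrow harvest; hypotonic 0.075 M KCl 20 min at 37 °C, methanol-acetic acid fixation, Giemsa stain; ≥50 metaphases per animal scored; group mean ± SE.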

Mus musculus [2] = test: Clastogenic effect on C57BL mouse assessed as number of metaphase chromosomal breaks in bone marrow cells at 10 mg/kg, ip after 48 hrs; assay type: functional; conditions: route intraperitoneal; procedure, shortened: as §1
LAMA-84 = test: Cytotoxicity against human LAMA-84 cells after 72 hrs by MTT assay; assay type: functional, cell-based; conditions: LAMA-84, 72 h
Procedure, shortened: (§2)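 Cells at 37 °C, 5% CO2; 293T in DMEM, others in RPMI 1640, both with 2 mM L-glutamine and 10% FCS. Seeded 10⁴ cells/well, 24 h preincubation, then compounds 0.195–200 µM (DMSO ≤1% final) for 72 h continuous. MTT added, 4 h, formazan dissolved in 5% formic acid-acidified DMSO, absorbance read; IC50 = concentration giving 50% survival decrease.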

Mus musculus [3] = test: Clastogenic effect on C57BL mouse assessed as number of metaphase chromosome telomere/telomeric fusion in bone marrow cells at 10 mg/kg, ip after 24 hrs; assay type: functional; conditions: route intraperitoneal; procedure, shortened: as §1
HD-MY-Z = test: Cytotoxicity against human HD-MY-Z cells after 72 hrs by MTT assay; assay type: functional, cell-based; procedure, shortened: as §2
Mus musculus [4] = test: Clastogenic effect on C57BL mouse assessed as number of metaphase chromosomal fragments in bone marrow cells at 100 mg/kg, ip after 48 hrs; assay type: functional; conditions: route intraperitoneal; procedure, shortened: as §1
Mus musculus [5] = test: Clastogenic effect on C57BL mouse assessed as number of metaphase chromosomal centromere/centromeric fusion in bone marrow cells at 100 mg/kg, ip after 48 hrs; assay type: functional; conditions: route intraperitoneal; procedure, shortened: as §1
Mus musculus [6] = test: Clastogenic effect on C57BL mouse assessed as number of metaphase chromosomal centromere/centromeric fusion in bone marrow cells at 10 mg/kg, ip after 48 hrs; assay type: functional; conditions: route intraperitoneal; procedure, shortened: as §1
Mus musculus [7] = test: Clastogenic effect on C57BL mouse assessed as mitotic index in bone marrow cells at 10 mg/kg, ip after 48 hrs; assay type: functional; conditions: route intraperitoneal
Procedure, shortened: (§3)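 C57Bl mice (3 males + 3 females per group) given compound i.p.; saline controls. Colchicine 40 mg/kg i.p. 1 h before bone marrow harvest from femur; hypotonic KCl, fixed, Giemsa-stained slides. Mitotic index = dividing cells counted among 1500 cells per animal; per-animal values averaged as group mean ± SE.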

EJ = test: Cytotoxicity against human EJ cells after 72 hrs by MTT assay; assay type: functional, cell-based; procedure, shortened: as §2
Mus musculus [8] = test: Clastogenic effect on C57BL mouse assessed as number of metaphase chromosomal breaks in bone marrow cells at 100 mg/kg, ip after 24 hrs; assay type: functional; conditions: route intraperitoneal; procedure, shortened: as §1
Mus musculus [9] = test: Clastogenic effect on C57BL mouse assessed as number of metaphase chromosome telomere/telomeric fusion in bone marrow cells at 10 mg/kg, ip after 48 hrs; assay type: functional; conditions: route intraperitoneal; procedure, shortened: as §1
DOHH-2 [10] = test: Cytotoxicity against human DOHH2 cells after 72 hrs by MTT assay; assay type: functional, cell-based; conditions: DOHH-2, 72 h; procedure, shortened: as §2
Mus musculus [11] = test: Clastogenic effect on C57BL mouse assessed as number of metaphase chromosomal centromere/centromeric fusion in bone marrow cells at 10 mg/kg, ip after 24 hrs; assay type: functional; conditions: route intraperitoneal; procedure, shortened: as §1
Mus musculus [12] = test: Clastogenic effect on C57BL mouse assessed as mitotic index in bone marrow cells at 100 mg/kg, ip after 48 hrs; assay type: functional; conditions: route intraperitoneal; procedure, shortened: as §3
Mus musculus [13] = test: Clastogenic effect on C57BL mouse assessed as number of metaphase chromosomal centromere/centromeric fusion in bone marrow cells at 100 mg/kg, ip after 24 hrs; assay type: functional; conditions: route intraperitoneal; procedure, shortened: as §1
[14] = Cytotoxicity against human 293T after 72 hrs by MTT assay; assay type: cell-based; conditions: HEK-293T; procedure, shortened: as §2
Mus musculus [15] = test: Clastogenic effect on C57BL mouse assessed as bone marrow cells with abberation at 100 mg/kg, ip after 24 hrs; assay type: functional; conditions: route intraperitoneal; procedure, shortened: as §1
HL-60 = test: Cytotoxicity against human HL60 cells after 72 hrs by MTT assay; assay type: functional, cell-based; conditions: HL-60, 72 h; procedure, shortened: as §2
DOHH-2 [16] = test: Induction of apoptosis in human DOHH2 cells assessed as increase in histone-associated oligonucleotide level after 24 hrs by ELISA; assay type: functional, cell-based
Procedure, shortened: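 DOHH-2 cells exposed 24 h to equitoxic compound concentrations versus untreated control; cytosolic fractions of 1 × 10⁴ cells used in sandwich ELISA (anti-histone capture, peroxidase-conjugated anti-DNA detection) for histone-associated DNA fragments, read at 405 nm; means ± SD of three independent experiments.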

Mus musculus [17] = test: Clastogenic effect on C57BL mouse assessed as bone marrow cells with abberation at 10 mg/kg, ip after 24 hrs; assay type: functional; conditions: route intraperitoneal; procedure, shortened: as §1
Mus musculus [18] = test: Clastogenic effect on C57BL mouse assessed as number of metaphase chromosomal fragments in bone marrow cells at 100 mg/kg, ip after 24 hrs; assay type: functional; conditions: route intraperitoneal; procedure, shortened: as §1
Mus musculus [19] = test: Clastogenic effect on C57BL mouse assessed as mitotic index in bone marrow cells at 100 mg/kg, ip after 24 hrs; assay type: functional; conditions: route intraperitoneal; procedure, shortened: as §3
Mus musculus [20] = test: Clastogenic effect on C57BL mouse assessed as number of metaphase chromosomal fragments in bone marrow cells at 10 mg/kg, ip after 24 hrs; assay type: functional; conditions: route intraperitoneal; procedure, shortened: as §1
Mus musculus [21] = test: Clastogenic effect on C57BL mouse assessed as number of metaphase chromosome telomere/telomeric fusion in bone marrow cells at 100 mg/kg, ip after 48 hrs; assay type: functional; conditions: route intraperitoneal; procedure, shortened: as §1
Mus musculus [22] = test: Clastogenic effect on C57BL mouse assessed as bone marrow cells with abberation at 100 mg/kg, ip after 48 hrs; assay type: functional; conditions: route intraperitoneal; procedure, shortened: as §1
Mus musculus [23] = test: Clastogenic effect on C57BL mouse assessed as number of metaphase chromosomal breaks in bone marrow cells at 10 mg/kg, ip after 24 hrs; assay type: functional; conditions: route intraperitoneal; procedure, shortened: as §1
Mus musculus [24] = test: Clastogenic effect on C57BL mouse assessed as bone marrow cells with abberation at 10 mg/kg, ip after 48 hrs; assay type: functional; conditions: route intraperitoneal; procedure, shortened: as §1
K562 = test: Cytotoxicity against human K562 cells after 72 hrs by MTT assay; assay type: functional, cell-based; conditions: K562, 72 h; procedure, shortened: as §2
Mus musculus [25] = test: Clastogenic effect on C57BL mouse assessed as number of metaphase chromosomal fragments in bone marrow cells at 10 mg/kg, ip after 48 hrs; assay type: functional; conditions: route intraperitoneal; procedure, shortened: as §1
Mus musculus [26] = test: Clastogenic effect on C57BL mouse assessed as number of metaphase chromosome telomere/telomeric fusion in bone marrow cells at 100 mg/kg, ip after 24 hrs; assay type: functional; conditions: route intraperitoneal; procedure, shortened: as §1
Mus musculus [27] = test: Clastogenic effect on C57BL mouse assessed as mitotic index in bone marrow cells at 10 mg/kg, ip after 24 hrs; assay type: functional; conditions: route intraperitoneal; procedure, shortened: as §3
Mus musculus [28] = test: Clastogenic effect on C57BL mouse assessed as bone marrow cells with abberation at 3.5 mg/kg, ip after 24 hrs; assay type: functional; conditions: route intraperitoneal
Procedure, shortened: (§4)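 Inbred male and female C57Bl mice (20.0 ± 1.5 g), groups of 3 males + 3 females, 5 controls given 0.9% NaCl. Single i.p. dose. Colchicine 40 mg/kg i.p. 1 h before femoral bone marrow harvest. Cells in 0.075 M KCl for 20 min at 37 °C, fixed in methanol–acetic acid (3:1), stained with 5% Giemsa. At least 50 metaphases scored per animal for breaks, fragments, centromere/centromeric and telomere/telomeric fusions. Mitotic index from 1500 cells per animal. Group mean ± SE.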

Mus musculus [29] = test: Clastogenic effect on C57BL mouse assessed as number of metaphase chromosomal fragments in bone marrow cells at 3.5 mg/kg, ip after 24 hrs; assay type: functional; conditions: route intraperitoneal; procedure, shortened: as §4
Mus musculus [30] = test: Clastogenic effect on C57BL mouse assessed as number of metaphase chromosomal centromere/centromeric fusion in bone marrow cells at 3.5 mg/kg, ip after 24 hrs; assay type: functional; conditions: route intraperitoneal; procedure, shortened: as §4
Mus musculus [31] = test: Clastogenic effect on C57BL mouse assessed as number of metaphase chromosomal breaks in bone marrow cells at 3.5 mg/kg, ip after 24 hrs; assay type: functional; conditions: route intraperitoneal; procedure, shortened: as §4
Mus musculus [32] = test: Clastogenic effect on C57BL mouse assessed as number of metaphase chromosome telomere/telomeric fusion in bone marrow cells at 3.5 mg/kg, ip after 24 hrs; assay type: functional; conditions: route intraperitoneal; procedure, shortened: as §4
Mus musculus [33] = test: Clastogenic effect on C57BL mouse assessed as mitotic index in bone marrow cells at 3.5 mg/kg, ip after 24 hrs; assay type: functional; conditions: route intraperitoneal; procedure, shortened: as §4

Compound	Activity (Mus musculus [1])	Activity (Mus musculus [2])	IC50 (LAMA-84) [µM]	Activity (Mus musculus [3])	IC50 (HD-MY-Z) [µM]	Activity (Mus musculus [4])	Activity (Mus musculus [5])	Activity (Mus musculus [6])	Activity (Mus musculus [7]) [%]	IC50 (EJ) [µM]	Activity (Mus musculus [8])	Activity (Mus musculus [9])	IC50 (DOHH-2 [10]) [µM]	Activity (Mus musculus [11])	Activity (Mus musculus [12]) [%]	Activity (Mus musculus [13])	IC50 [14] [µM]	Activity (Mus musculus [15]) [%]	IC50 (HL-60) [µM]	Activity (DOHH-2 [16])	also measured
COP(=O)(CNC1(C(=O)O)CCCCCCCCCCC1)OC	6	2	67.3	0	67.3	6	11	12	8.6	111	4	0	20.1	11	12.82	11	159	4.29	41.4	Active	Activity (Mus musculus [17]): 5.57%; Activity (Mus musculus [18]): 0; Activity (Mus musculus [19]): 11.82%; Activity (Mus musculus [20]): 2; Activity (Mus musculus [21]): 2; Activity (Mus musculus [22]): 10%; Activity (Mus musculus [23]): 4; Activity (Mus musculus [24]): 5%; IC50 (K562): 47.1 µM; Activity (Mus musculus [25]): 1; Activity (Mus musculus [26]): 0; Activity (Mus musculus [27]): 11.13%
COP(=O)(CNC1(C(=O)O)CCCCCCC1)OC	3	0	71.4	0	127	0	12	14	13.95	115	4	0	37.4	10	9.67	11	176	5.43	73.5	Active	Activity (Mus musculus [17]): 3.71%; Activity (Mus musculus [18]): 3; Activity (Mus musculus [19]): 13.06%; Activity (Mus musculus [20]): 1; Activity (Mus musculus [21]): 0; Activity (Mus musculus [22]): 5%; Activity (Mus musculus [23]): 2; Activity (Mus musculus [24]): 4.67%; IC50 (K562): 79.1 µM; Activity (Mus musculus [25]): 1; Activity (Mus musculus [26]): 1; Activity (Mus musculus [27]): 11.35%
CO[C@@]12[C@H](COC(N)=O)C3=C(C(=O)C(C)=C(N)C3=O)N1C[C@@H]1N[C@@H]12 [MITOMYCIN]	–	–	–	–	–	–	–	–	–	–	–	–	–	–	–	–	–	–	–	–	Activity (Mus musculus [28]): 46.67%; Activity (Mus musculus [29]): 13; Activity (Mus musculus [30]): 11; Activity (Mus musculus [31]): 10; Activity (Mus musculus [32]): 0; Activity (Mus musculus [33]): 5.49%
